This note sets out measurements from ChEMBL document CHEMBL3227962, “Synthesis of hydroxy- and amino-substituted benzohydroxamic acids: inhibition of ribonucleotide reductase and antitumor activity” (J Med Chem, 1979).

For series [1], the system named is L1210. The series is described as follows: Antitumor activity against mouse L1210 cells allografted in C6D2F1 mouse at 100 to 1000 mg/kg, ip for 8 days starting from day 1 of challenge relative to control. The note with it: dose mg/kg 100-1000; route intraperitoneal.
Series [2] is filed under the species Rattus norvegicus. The series is described as follows: Inhibition of ribonucleotide reductase purified from rat Novikoff hepatoma assessed as inhibition of [3H]CDP to [3H]dCDP conversion after 40 mins. The method in brief:
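Ribonucleotide reductase was partially purified from Novikoff hepatoma. The 0.34 mL mix held 3 µCi [3H]CDP (14–19 Ci/mmol), 3.3 mM ATP, 5.9 mM MgCl2, 8.8 mM Hepes pH 7.5, 15 mM DTT and 0.4–1.3 mg enzyme protein, incubated 40 min at 30 °C. Vehicle was water, ≤1% ethanol or 2% DMSO. Each inhibitor was tested at ≥3 concentrations, with actives repeated. ID50 was read from graphs.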

The subject of series [3] is L1210. The series is described as follows: Antitumor activity against ip dosed mouse L1210 cells allografted in C6D2F1 mouse assessed as dose to achieve maximum life span administered for 8 days starting from day 1 of challenge. It is filed as functional. Put shortly: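 L1210 leukemia propagated in DBA/2 mice; diluted ascitic fluid (0.10 mL, 10^5 cells) injected ip into female C6D2F1 mice (~20 g) on day 0. Compounds given ip once daily for 8 days from day 1, generally three doses in the 100–1000 mg/kg range, 8 mice per dose; other doses per toxicity. Read-out: life span as T/C %.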

Series [4] relates to L1210. The series is described as follows: Antitumor activity against mouse L1210 cells allografted in C6D2F1 mouse at 100 mg/kg, ip for 8 days starting from day 1 of challenge relative to control. Format: functional. The note with it: route intraperitoneal.
For series [5], the system named is L1210. The series is described as follows: Antitumor activity against mouse L1210 cells allografted in C6D2F1 mouse at 500 mg/kg, ip for 8 days starting from day 1 of challenge relative to control. Format: functional. The note with it: route intraperitoneal.
Series [6] has as its system Mus musculus. The series is described as follows: Toxicity in mouse L1210 cells allografted C6D2F1 mouse at 800 mg/kg, ip for 8 days measured on day 2. Format: organism-based. More on the design: dose 800 mg/kg, route intraperitoneal. As to conditions: in vivo, 192 h.
The test system of series [7] is L1210. The series is described as follows: Antitumor activity against mouse L1210 cells allografted in C6D2F1 mouse at 800 mg/kg, ip for 8 days starting from day 1 of challenge relative to control. Format: functional. The note with it: route intraperitoneal.
The test system of series [8] is L1210. The series is described as follows: Antitumor activity against mouse L1210 cells allografted in C6D2F1 mouse at 400 mg/kg, ip for 8 days starting from day 1 of challenge relative to control. It is filed as functional. As to conditions: route intraperitoneal.
The test system of series [9] is L1210. The series is described as follows: Antitumor activity against mouse L1210 cells allografted in C6D2F1 mouse at 300 mg/kg, ip for 8 days starting from day 1 of challenge relative to control. It is filed as functional. The note with it: route intraperitoneal.
The subject of series [10] is L1210. The series is described as follows: Antitumor activity against mouse L1210 cells allografted in C6D2F1 mouse at 600 mg/kg, ip for 8 days starting from day 1 of challenge relative to control. Format: functional. The note with it: route intraperitoneal.
Series [11] relates to Mus musculus. The series is described as follows: Toxicity in mouse L1210 cells allografted C6D2F1 mouse at 500 mg/kg, ip for 8 days measured on day 3. It is filed as organism-based. Details: dose 500 mg/kg, route intraperitoneal. The note with it: in vivo, 192 h.
Series [12] has as its system L1210. The series is described as follows: Antitumor activity against mouse L1210 cells allografted in C6D2F1 mouse at 450 mg/kg, ip for 8 days starting from day 1 of challenge relative to control. Format: functional. As to conditions: route intraperitoneal.
Series [13] has as its system L1210. The series is described as follows: Antitumor activity against mouse L1210 cells allografted in C6D2F1 mouse at 200 mg/kg, ip for 8 days starting from day 1 of challenge relative to control. Format: functional. As to conditions: route intraperitoneal.
For series [14], the system named is L1210. The series is described as follows: Antitumor activity against mouse L1210 cells allografted in C6D2F1 mouse at 700 mg/kg, ip for 8 days starting from day 1 of challenge relative to control. The note with it: route intraperitoneal. Format: functional.
Series [15] relates to L1210. The series is described as follows: Antitumor activity against mouse L1210 cells allografted in C6D2F1 mouse at 1000 mg/kg, ip for 8 days starting from day 1 of challenge relative to control. It is filed as functional. As to conditions: route intraperitoneal.
Series [16] has as its system L1210. The series is described as follows: Antitumor activity against mouse L1210 cells allografted in C6D2F1 mouse at 75 mg/kg, ip for 8 days starting from day 1 of challenge relative to control. It is filed as functional. As to conditions: route intraperitoneal.
Series [17] has as its system L1210. The series is described as follows: Antitumor activity against mouse L1210 cells allografted in C6D2F1 mouse at 320 mg/kg, ip for 8 days starting from day 1 of challenge relative to control. Format: functional. As to conditions: route intraperitoneal.
The species entered for series [18] is Rattus norvegicus. The series is described as follows: Ratio of hydroxyurea ID50 to compound ID50 for ribonucleotide reductase purified from rat Novikoff hepatoma assessed as inhibition of [3H]CDP to [3H]dCDP conversion after 40 mins.
Series [19] concerns L1210. The series is described as follows: Antitumor activity against mouse L1210 cells allografted in C6D2F1 mouse at 125 mg/kg, ip for 8 days starting from day 1 of challenge relative to control. It is filed as functional. The note with it: route intraperitoneal.
In series [20] the test system is L1210. The series is described as follows: Antitumor activity against mouse L1210 cells allografted in C6D2F1 mouse at 63 mg/kg, ip for 8 days starting from day 1 of challenge relative to control. Format: functional. As to conditions: route intraperitoneal.
Series [21] concerns L1210. The series is described as follows: Antitumor activity against mouse L1210 cells allografted in C6D2F1 mouse at 139 mg/kg, ip bid at interval of 5 hrs between each dosing for 8 days starting from day 1 of challenge relative to control. Format: functional. The note with it: route intraperitoneal. Put shortly:
(§1)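 Mice were female C6D2F1 of about 20 g, inoculated ip on day 0 with 10^5 L1210 ascites cells grown in DBA/2 mice. Drug was given ip twice daily at 139 mg/kg per dose for 8 days, varying the interval between the two daily injections. Read-out is the T/C % of life span.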

Series [22] concerns L1210. The series is described as follows: Antitumor activity against mouse L1210 cells allografted in C6D2F1 mouse at 139 mg/kg, ip bid at interval of 7 hrs between each dosing for 8 days starting from day 1 of challenge relative to control. It is filed as functional. The note with it: route intraperitoneal. Put shortly: as §1
Series [23] relates to L1210. The series is described as follows: Antitumor activity against mouse L1210 cells allografted in C6D2F1 mouse at 139 mg/kg, ip bid at interval of 1 hr between each dosing for 8 days starting from day 1 of challenge relative to control. It is filed as functional. The note with it: route intraperitoneal. The method in brief:
as §1

For series [24], the system named is L1210. The series is described as follows: Antitumor activity against mouse L1210 cells allografted in C6D2F1 mouse at 139 mg/kg, ip bid at interval of 3 hrs between each dosing for 8 days starting from day 1 of challenge relative to control. Format: functional. As to conditions: route intraperitoneal. The method in brief:
as §1

The T/C is the result in the treated group divided by that in the control group, in per cent.

The compound `Nc1ccccc1C(=O)NO` returned a T/C with L1210 [1] of 150%. For the same compound, in the series listed under Rattus norvegicus [2], the ID50 was 120 µM. Besides, the Activity in the series with L1210 [3] worked out at 500 mg/kg.
In the same order, the values of `O=C(NO)c1ccccc1O` [SALICYLHYDROXAMIC ACID] are 147%, 150 µM and 500 mg/kg.
In the same order, the values of `Nc1ccc(C(=O)NO)c(O)c1` are 115%, 200 µM and 1000 mg/kg.
Take `O=C(NO)c1ccc(O)c(O)c1`: the T/C in the series on L1210 [1] stood at 203%; with L1210 [4], 125%; in the series with L1210 [5], 184%; in the series on L1210 [7], 28%; in the series with L1210 [8], 154%; in the series with L1210 [9], 156%. Also, in the series on L1210 [10], the T/C came out at 203%. Further, the ID50 in the series filed under Rattus norvegicus [2] turned out to be 30 µM. Also, the figures for the Activity with L1210 [3] and in the series with Mus musculus [6] were 600 mg/kg and “Toxic”, respectively.
Turning to `NC(=O)NO` [HYDROXYUREA], the T/C in the series on L1210 [1] is on record as 162%. For the same compound, the ID50 in the series filed under Rattus norvegicus [2] is 500 µM. In the series with L1210 [3], the Activity is 2500 mg/kg.
`O=C(NO)c1cccc(O)c1O`: the T/C in the series with L1210 [1] was determined as 136%; in the series with L1210 [12], 103%; in the series on L1210 [5] it was 100%; in the series on L1210 [13], 136%; in the series with L1210 [9] it was 107%. Moreover, the values for the Activity entry in the series on Mus musculus [11] and with L1210 [3] were “Toxic” and 200 mg/kg, respectively. Also, the ID50 in the series filed under Rattus norvegicus [2] turned out to be 8 µM.
Turning to `O=C(NO)c1cccc(O)c1`, the T/C stood at 177% with L1210 [1]; 148% in the series with L1210 [14]; 177% with L1210 [5]; 68% in the series on L1210 [15]; 123% in the series with L1210 [13]; 156% with L1210 [10]. The ID50 in the series filed under Rattus norvegicus [2] turned out to be 350 µM. For the same compound, in the series with L1210 [3], the Activity was determined as 500 mg/kg.
Consider `O=C(NO)c1c(O)cccc1O`, for which, in the series filed under Rattus norvegicus [2], the ID50 worked out at 100 µM.
The compound `Nc1cccc(C(=O)NO)c1` came in with a T/C in the series on L1210 [1] of 110%. Besides, the ID50 in the series filed under Rattus norvegicus [2] turned out to be 350 µM. Besides, in the series with L1210 [3], the Activity amounted to 500 mg/kg.
As for `Nc1ccc(C(=O)NO)cc1`, the T/C with L1210 [1] stood at 162%. The ID50 in the series listed under Rattus norvegicus [2] stood at 150 µM. The Activity in the series with L1210 [3] is 500 mg/kg.
In turn, `O=C(NO)c1ccc(O)cc1O` had a T/C in the series on L1210 [1] of 142%. The ID50 in the series listed under Rattus norvegicus [2] stood at 250 µM. Besides, in the series with L1210 [3], the Activity came out at 500 mg/kg.
Regarding `O=C(NO)c1ccccc1` [BENZOHYDROXAMATE], the T/C with L1210 [1] is 144%. The ID50 in the series filed under Rattus norvegicus [2] was determined as 400 µM. Moreover, the Activity in the series with L1210 [3] came to 500 mg/kg.
`Nc1ccc(C(=O)NO)cc1N`: the T/C in the series on L1210 [1] was determined as 140%. The ID50 in the series filed under Rattus norvegicus [2] turned out to be 40 µM. In addition, in the series on L1210 [3], the Activity amounted to 300 mg/kg.
Consider `O=C(NO)c1ccc(O)c(O)c1O`, for which the T/C in the series on L1210 [1] came to 130%; in the series on L1210 [16], 109%; in the series on L1210 [17], 46%; in the series on L1210 [19], 130%; in the series with L1210 [20] it was 111%; with L1210 [13] it was 108%. The T/C in the series with L1210 [9] came out at 92%. In the series filed under Rattus norvegicus [2], the ID50 was 3.5 µM. In the series filed under Rattus norvegicus [18], the Ratio turned out to be 140. Besides, the Activity in the series on L1210 [3] is 125 mg/kg.
With `O=C(NO)c1cc(O)cc(O)c1`, the T/C in the series on L1210 [1] stood at 152%. Also, the ID50 in the series filed under Rattus norvegicus [2] was 400 µM. Moreover, the Activity in the series on L1210 [3] came out at 1000 mg/kg.
In the series on L1210 [1], `O=C(NO)c1ccc(O)cc1` had a T/C of 124%. Also, in the series listed under Rattus norvegicus [2], the ID50 turned out to be 250 µM. Besides, the Activity in the series on L1210 [3] amounted to 400 mg/kg.
Turning to `O=C(NO)c1cc(O)c(O)c(O)c1`, the T/C in the series with L1210 [21] was found to be 189%; in the series with L1210 [1], 153%; with L1210 [22], 172%; in the series with L1210 [4], 125%; in the series on L1210 [23], 151%; in the series on L1210 [24], 168%. Further, the results for the T/C in the series on L1210 [7], in the series with L1210 [13] and in the series with L1210 [8] were 56%, 147% and 153%, respectively. Moreover, the ID50 in the series listed under Rattus norvegicus [2] came out at 10 µM. Further, the Activity with L1210 [3] was 400 mg/kg.
Regarding `O=C(NO)c1cc(O)ccc1O`, in the series on L1210 [1], the T/C was 130%. For the same compound, the ID50 in the series listed under Rattus norvegicus [2] came to 200 µM. Further, the Activity in the series on L1210 [3] was 300 mg/kg.
